Measured values as given in ChEMBL document CHEMBL3108704, “Novel endoperoxide-based transmission-blocking antimalarials with liver- and blood-schizontocidal activities” (ACS Med Chem Lett, 2014).
Active and inactive are the calls of the source. No cut-off for these calls is given here.

Assays:
[1] = tested on: Huh-7; assay: Cytotoxicity against human HuH7 cells assessed as cell viability by Alamar Blue assay; assay type: cell-based
[2] = tested on: Plasmodium berghei; assay: Antisporogonic activity against GFP expressing Plasmodium berghei ANKA infected in BALB/c mouse assessed as inhibition of appearance of oocysts in Anopheles gambiae level at 25 umol/kg, ip by microscopic analysis (reference value: 83.6%); assay type: functional
[3] = tested on: Plasmodium falciparum; assay: Antimalarial activity against chloroquine-resistant erythrocyte stage of Plasmodium falciparum W2 after 48 hrs; assay type: functional, organism-based; details: W2, 48 h
[4] = tested on: Plasmodium berghei; assay: Antimalarial activity against liver stage of Plasmodium berghei infected in human Huh7 cells after 48 hrs by luciferase assay; assay type: functional, organism-based; details: Huh-7, 48 h
[5] = tested on: Plasmodium berghei; assay: Antisporogonic activity against GFP expressing Plasmodium berghei ANKA infected in BALB/c mouse assessed as inhibition of appearance of oocysts in Anopheles gambiae level at 10 umol/kg, ip by microscopic analysis (reference value: 83.6%); assay type: functional
[6] = Half life in rat liver microsomes at 0.1 uM; assay type: ADME
Outline: (§1)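 Compound was incubated with rat liver microsomes at 37 °C. Half-life and in vitro intrinsic clearance (μL/min/mg protein) were determined, and in vivo hepatic extraction ratio was predicted from them.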

[7] = tested on: Plasmodium berghei; assay: Antimalarial activity against GFP expressing Plasmodium berghei ANKA infected in C57Bl/6J mouse assessed as host survival at 30 mg/kg, ip qd for 5 days measured on day 5; assay type: functional, organism-based; parameters: dose 30 mg/kg
Outline: (§2)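 Male C57Bl/6J mice were infected with GFP-expressing P. berghei ANKA on day 0. From day 4, compound was given i.p. at 30 mg/kg b.w. once daily for 5 consecutive days. Parasitemia was monitored daily by microscopy and flow cytometry. Survival was followed to the end of the experiment, and adverse reactions were recorded.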

[8] = Intrinsic clearance in rat liver microsomes at 0.1 uM; assay type: ADME; details: read-out: CLH; outline: as §1
[9] = tested on: Plasma; assay: Metabolic stability of the compound in 80% human plasma assessed as formation of primaquine and carboxyprimaquine metabolite after 3 days; assay type: ADME, cell-free; details: 72 h
[10] = tested on: Plasmodium berghei; assay: Antimalarial activity against GFP expressing Plasmodium berghei ANKA infected in C57Bl/6J mouse assessed as reduction of parasitemia at 30 mg/kg, ip qd for 5 days measured on day 5; assay type: functional, organism-based; parameters: dose 30 mg/kg; outline: as §2
[11] = tested on: Mus musculus; assay: Toxicity in Plasmodium berghei ANKA infected C57Bl/6J mouse assessed as adverse reactions at 30 mg/kg, ip qd for 5 days measured on day 5; assay type: organism-based; parameters: dose 30 mg/kg, route intraperitoneal; details: in vivo, 120 h; outline: as §2

## COc1cc(NC(C)CCCNC2CCC3(CC2)OOC2(OO3)C3CC4CC(C3)CC2C4)c2ncccc2c1 (stereo not given)
[1]
  IC50: 8200 nM
[2]
  inhibition in vivo at 25 µmol/kg: 13.3%
[3]
  IC50: 21.6 nM
[4]
  IC50: 330 nM
[5]
  inhibition in vivo at 10 µmol/kg: 36.4%

## COc1cc(NC(C)CCCNC(=O)C[C@H]2O[C@@H]3O[C@]4(C)CC[C@H]5[C@H](C)CC[C@@H]([C@H]2C)[C@@]35OO4)c2ncccc2c1 (stereo not given in full)
[3]
  IC50: 9.1 nM
[4]
  IC50: 523 nM

## COc1cc(NC(C)CCCNC(=O)C2CCC3(CC2)OOC2(OO3)C3CC4CC(C3)CC2C4)c2ncccc2c1 (stereo not given)
[1]
  IC50: > 100000 nM
[2]
  inhibition in vivo at 25 µmol/kg: 0%
[3]
  IC50: 21.1 nM
[4]
  IC50: 538 nM
[6]
  half-life at 0.1 µM: 10 min
[7]
  Activity: Active
[8]
  microsomal CLint at 0.1 µM: 133 µL/min/mg
[5]
  inhibition in vivo at 10 µmol/kg: 68.6%
[9]
  Stability: Stable
[10]
  Activity: Active
[11]
  Activity: Non-toxic

## COc1cc(NC(C)CCCNCc2ccc(CO[C@H]3O[C@@H]4O[C@]5(C)CC[C@H]6[C@H](C)CC[C@@H]([C@H]3C)[C@@]46OO5)cc2)c2ncccc2c1 (stereo not given in full)
[3]
  IC50: 12.5 nM
[4]
  IC50: 155 nM

## COc1cc(NC(C)CCCNCC2CCC3(CC2)OOC2(OO3)C3CC4CC(C3)CC2C4)c2ncccc2c1 (stereo not given)
[1]
  IC50: 5020 nM
[2]
  inhibition in vivo at 25 µmol/kg: 5.9%
[3]
  IC50: 45.2 nM
[4]
  IC50: > 1000 nM
[6]
  half-life at 0.1 µM: 27 min
[8]
  microsomal CLint at 0.1 µM: 51.2 µL/min/mg
[5]
  inhibition in vivo at 10 µmol/kg: 42.9%
[9]
  Stability: Stable

## C[C@@H]1CC[C@H]2[C@@H](C)C(=O)O[C@@H]3O[C@@]4(C)CC[C@@H]1[C@]32OO4 [ARTEMISININ]
[3]
  IC50: 8.2 nM
[4]
  IC50: > 10000 nM

## COc1cc(NC(C)CCCNC(=O)CC2CCC3(CC2)OOC2(OO3)C3CC4CC(C3)CC2C4)c2ncccc2c1 (stereo not given)
[1]
  IC50: 2570 nM
[2]
  inhibition in vivo at 25 µmol/kg: 11.4%
[3]
  IC50: 36.5 nM
[4]
  IC50: 604 nM
[5]
  inhibition in vivo at 10 µmol/kg: 66.7%

## COc1cc(NC(C)CCCNC(=O)c2ccc(CO[C@H]3O[C@@H]4O[C@]5(C)CC[C@H]6[C@H](C)CC[C@@H]([C@H]3C)[C@@]46OO5)cc2)c2ncccc2c1 (stereo not given in full)
[1]
  IC50: 73000 nM
[3]
  IC50: 5.1 nM
[4]
  IC50: 67 nM

## CCOC(=O)C1CCC2(CC1)OOC1(OO2)C2CC3CC(C2)CC1C3 (stereo not given)
[3]
  IC50: 128 nM
[4]
  IC50: > 10000 nM

## COc1cc(NC(C)CCCNCC[C@H]2O[C@@H]3O[C@]4(C)CC[C@H]5[C@H](C)CC[C@@H]([C@H]2C)[C@@]35OO4)c2ncccc2c1 (stereo not given in full)
[1]
  IC50: 32800 nM
[3]
  IC50: 9.3 nM
[4]
  IC50: > 1000 nM

## COc1cc(NC(C)CCCN)c2ncccc2c1 (stereo not given) [PRIMAQUINE]
[2]
  inhibition in vivo at 25 µmol/kg: 2.2%
[5]
  inhibition in vivo at 10 µmol/kg: 35.5%
